From ChEMBL document CHEMBL1687753, “Mitochondrial DNA depletion and respiratory chain activity in primary human subcutaneous adipocytes treated with nucleoside analogue reverse transcriptase inhibitors” (Antimicrob Agents Chemother, 2010) come the findings set out here.

Activity calls are given as the source filed them. No cut-off for these calls is given here.

The nature of series [1]: Toxicity in human subcutaneous preadipocytes assessed as decrease of mitochondrial DNA abundance at 6 uM after 30 days by RT-PCR analysis. It counts as cell-based. To be noted: 720 h. In outline:
(§1)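 mtDNA content of differentiated preadipocytes at day 30 or 60 of drug exposure was measured by real-time quantitative PCR with human-specific primers. Absolute copy numbers came from serial dilutions of plasmid standards. Three independent experiments.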

Series [2] concerns Homo sapiens. The series can be described thus: Inhibition of electron transport protein complex 1/3 in human subcutaneous preadipocytes at 6 uM after 30 to 60 days by photometric analysis. In kind it is cell-based. In outline: (§2)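 Pooled primary human abdominal subcutaneous preadipocytes induced to differentiate with drug (DMSO vehicle, ≤0.1%) added at day 0 and kept to day 30 or 60. Cells sonicated twice for 10 s; substrates added to lysates and conversion by complexes I+III, II+III, IV, V and citrate synthase read photometrically at 37°C. Three independent experiments.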

Series [3] can be described thus: Toxicity in human subcutaneous preadipocytes assessed as decrease of insulin-sensitizing adipokine expression at 6 uM after 30 days by RT-PCR analysis. It counts as cell-based. The settings on record: 720 h. In outline:
(§3)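 Adiponectin mRNA at day 30 was measured by qRT-PCR normalized to transferrin receptor or beta-actin, using pooled RNA and cDNA. Triplicates from three independent experiments.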

Series [4] is described as follows: Toxicity in fully differentiated human subcutaneous preadipocytes assessed as cell death at 6 uM after 30 days using […]. The settings on record: 720 h. A digest of the protocol: (§4)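 Trypan blue exclusion counted by microscopy at each medium change every fifth day during 30 days of drug exposure in differentiating pooled preadipocytes. Final viability was calculated by excluding the cumulative percentage of dead cells. Five independent experiments.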

Series [5] in a line: Toxicity in human subcutaneous preadipocytes assessed as cell death at 6 uM after 30 days using […]. In kind it is cell-based. To be noted: 720 h. A digest of the protocol: as §4
A short description of series [6]: Toxicity in human subcutaneous preadipocytes assessed as decrease of cell viability measured every 5 days at 6 uM after 30 days using […]. In kind it is cell-based. To be noted: 720 h. In outline:
as §4

Series [7] in a line: Toxicity in human subcutaneous preadipocytes assessed as decrease of cell cultures at 6 uM after 30 days using oil red O fluorescence staining by conventional fluorescence microscopy. In kind it is cell-based. The settings on record: 720 h. In outline: (§5)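 On day 30 of differentiation with drug present from day 0, cells were fixed in 10% formalin and stained with 0.21% oil red O. Staining was viewed by fluorescence and light microscopy. For quantification, dye was extracted with isopropanol and read at 495 nm, also adjusted for viable cell number. Five independent experiments.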

Series [8] in a line: Toxicity in human subcutaneous preadipocytes assessed as triacylglyceride droplets at 6 uM after 30 days using oil red O fluorescence staining by conventional fluorescence microscopy. To be noted: 720 h. In kind it is cell-based. In outline: (§6)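 Preadipocytes were differentiated with a hormone cocktail (IBMX for the first 7 days, dexamethasone, insulin, indomethacin; high-glucose DMEM for days 0–18), with drug or vehicle present from day 0 to day 30. Cells were fixed in 10% formalin, stained with 0.21% oil red O in 60% isopropanol, and imaged by fluorescence microscopy. Quantification was by isopropanol extraction at 495 nm, optionally adjusted for viable cells.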

Series [9] can be described thus: Toxicity in human subcutaneous preadipocytes assessed as acquisition of adipocyte shape at 6 uM after 30 days using oil red O fluorescence staining by conventional fluorescence microscopy. The settings on record: 720 h. It counts as cell-based. A digest of the protocol: as §5
Series [10] in a line: Toxicity in human subcutaneous preadipocytes assessed as decrease of C/EBPalpha expression at 6 uM after 18 days by RT-PCR analysis. In kind it is cell-based. Further details: scale not given: the % may be the effect or the level left. The settings on record: 432 h. A digest of the protocol: (§7)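 Differentiating preadipocytes were harvested at day 18. RNA from three plates was pooled and reverse transcribed, and qRT-PCR was run with 42 cycles of 94/55/72°C. Values were normalized to transferrin receptor or beta-actin by standard curve. Triplicates from three independent experiments.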

Series [11] in a line: Toxicity in human subcutaneous preadipocytes assessed as decrease of PPARgamma expression at 6 uM after 18 days by RT-PCR analysis. To be noted: 432 h. It counts as cell-based. Further details: scale not given: the % may be the effect or the level left. A digest of the protocol:
as §7

A short description of series [12]: Toxicity in human subcutaneous preadipocytes assessed as decrease of adiponectin expression at 6 uM after 30 days by ELISA. In kind it is cell-based. To be noted: 720 h. In outline: (§8)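 Adiponectin secreted into the medium over days 25 to 30 of drug exposure in differentiating preadipocytes was measured by sandwich ELISA of culture supernatant. Three independent experiments.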
For orientation: ELISA stands for enzyme-linked immunosorbent assay.

The subject of series [13] is Homo sapiens. Description: Inhibition of electron transport protein complex 2/3 in human subcutaneous preadipocytes at 6 uM after 30 to 60 days by photometric analysis. In kind it is cell-based. In outline:
as §2

Series [14] concerns Homo sapiens. The series can be described thus: Inhibition of electron transport protein complex 4 in human subcutaneous preadipocytes at 6 uM after 30 to 60 days by photometric analysis. It counts as cell-based. In outline: as §2
Series [15] concerns Homo sapiens. The series can be described thus: Inhibition of electron transport protein complex 5 in human subcutaneous preadipocytes at 6 uM after 30 to 60 days by photometric analysis. It counts as cell-based. A digest of the protocol: as §2
For series [16], the system named is Homo sapiens. Description: Inhibition of citrate synthase in human subcutaneous preadipocytes at 6 uM after 30 to 60 days by photometric analysis. It counts as cell-based. A digest of the protocol: as §2
Series [17] in a line: Toxicity in human subcutaneous preadipocytes assessed as effect on mitochondrial membrane potential at 6 uM after 30 days using JC-1 red/green fluorescence dye by flow cytometry analysis. To be noted: 720 h. It counts as cell-based. In outline: (§9)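 Pooled primary human subcutaneous preadipocytes (passage ≤4) were differentiated with drug or DMSO vehicle from day 0 and cultured 30 days. Staining with the JC-1 kit was followed by flow cytometry, and the JC-1 red/green fluorescence intensity ratio was used as the membrane potential read-out. CCCP served as the depolarization control. Three independent experiments, means ± SEM.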
(A flow cytometer gives signals particle by particle.)

A short description of series [18]: Toxicity in human subcutaneous preadipocytes assessed as effect on mitochondrial mass at 6 uM after 30 days using […] by flow cytometry analysis. In kind it is cell-based. The settings on record: 720 h.
The nature of series [19]: Toxicity in human subcutaneous preadipocytes assessed as decrease of mitochondrial DNA abundance at 3 uM after 30 days by RT-PCR analysis. To be noted: 720 h. In kind it is cell-based. A digest of the protocol:
as §1

A short description of series [20]: Toxicity in human subcutaneous preadipocytes assessed as decrease of mitochondrial DNA abundance at 3 uM after 60 days by RT-PCR analysis. In kind it is cell-based. The settings on record: 1440 h. A digest of the protocol:
as §1

Series [21] in a line: Toxicity in human subcutaneous preadipocytes assessed as decrease of mitochondrial DNA copy number per cell at 3 uM after 60 days by RT-PCR analysis. Further details: scale not given: the % may be the effect or the level left. In kind it is cell-based. The settings on record: 1440 h. A digest of the protocol:
as §1

The nature of series [22]: Toxicity in human subcutaneous preadipocytes assessed as acquisition of adipocyte shape at 3 uM after 30 days using oil red O fluorescence staining by conventional fluorescence microscopy. To be noted: 720 h. It counts as cell-based. In outline: as §5
Series [23] can be described thus: Toxicity in human subcutaneous preadipocytes assessed as triacylglyceride droplets at 3 uM after 30 days using oil red O fluorescence staining by conventional fluorescence microscopy. It counts as cell-based. To be noted: 720 h. A digest of the protocol: as §6
The nature of series [24]: Toxicity in human subcutaneous preadipocytes assessed as decrease of cell cultures at 3 uM after 30 days using oil red O fluorescence staining by conventional fluorescence microscopy. In kind it is cell-based. The settings on record: 720 h. In outline:
as §5

Series [25] is described as follows: Toxicity in human subcutaneous preadipocytes assessed as decrease of cell viability measured every 5 days at 3 uM after 30 days using […]. In kind it is cell-based. The settings on record: 720 h. In outline: as §4
Series [26] can be described thus: Toxicity in human subcutaneous preadipocytes assessed as cell death at 3 uM after 30 days using […]. It counts as cell-based. The settings on record: 720 h. In outline: as §4
Series [27] in a line: Toxicity in fully differentiated human subcutaneous preadipocytes assessed as cell death at 3 uM after 30 days using […] by conventional fluorescence microscopy. The settings on record: 720 h. In outline:
as §4

The nature of series [28]: Toxicity in human subcutaneous preadipocytes assessed as decrease of PPARgamma expression at 0.1 uM after 18 days by RT-PCR analysis. In kind it is cell-based. To be noted: 432 h. In outline: as §7
Series [29] in a line: Toxicity in human subcutaneous preadipocytes assessed as decrease of PPARgamma expression at 3 uM after 18 days by RT-PCR analysis. The settings on record: 432 h. It counts as cell-based. A digest of the protocol:
as §7

Series [30] can be described thus: Toxicity in human subcutaneous preadipocytes assessed as decrease of C/EBPalpha expression at 0.1 uM after 18 days by RT-PCR analysis. In kind it is cell-based. The settings on record: 432 h. In outline: as §7
The nature of series [31]: Toxicity in human subcutaneous preadipocytes assessed as decrease of C/EBPalpha expression at 3 uM after 18 days by RT-PCR analysis. It counts as cell-based. To be noted: 432 h. A digest of the protocol: as §7
A short description of series [32]: Toxicity in human subcutaneous preadipocytes assessed as decrease of adiponectin expression at 3 uM after 30 days by ELISA. It counts as cell-based. The settings on record: 720 h. A digest of the protocol: as §8
The nature of series [33]: Toxicity in human subcutaneous preadipocytes assessed as decrease of insulin-sensitizing adipokine expression at 3 uM after 30 days by RT-PCR analysis. It counts as cell-based. The settings on record: 720 h. In outline: as §3
Series [34] has as its system Homo sapiens. Description: Inhibition of electron transport protein complex 1/3 in human subcutaneous preadipocytes at 3 uM after 30 to 60 days by photometric analysis. In kind it is cell-based. In outline:
as §2

Series [35] deals with Homo sapiens. Description: Inhibition of electron transport protein complex 2/3 in human subcutaneous preadipocytes at 3 uM after 30 to 60 days by photometric analysis. In kind it is cell-based. A digest of the protocol: as §2
In series [36] the test system is Homo sapiens. The series can be described thus: Inhibition of electron transport protein complex 4 in human subcutaneous preadipocytes at 3 uM after 30 to 60 days by photometric analysis. It counts as cell-based. In outline: as §2
Series [37] concerns Homo sapiens. Description: Inhibition of electron transport protein complex 5 in human subcutaneous preadipocytes at 3 uM after 30 to 60 days by photometric analysis. In kind it is cell-based. A digest of the protocol: as §2
For series [38], the system named is Homo sapiens. The series can be described thus: Inhibition of citrate synthase in human subcutaneous preadipocytes at 3 uM after 30 to 60 days by photometric analysis. It counts as cell-based. A digest of the protocol: as §2
Series [39] in a line: Toxicity in human subcutaneous preadipocytes assessed as effect on mitochondrial membrane potential at 3 uM after 30 days using JC-1 red/green fluorescence dye by flow cytometry analysis. It counts as cell-based. To be noted: 720 h. In outline:
as §9

Series [40] can be described thus: Toxicity in human subcutaneous preadipocytes assessed as effect on mitochondrial mass at 3 uM after 30 days using […] by flow cytometry analysis. In kind it is cell-based. To be noted: 720 h.

In the case of `Cc1cn([C@H]2C[C@H](N=[N+]=[N-])[C@@H](CO)O2)c(=O)[nH]c1=O` [ZIDOVUDINE], the Activity entry in series [1] was “Non-toxic”; in [3], “Non-toxic”; in [4], “Toxic”; in [5], “Toxic”; in series [6], “Toxic”; in series [7], “Toxic”. Besides, the Activity result in series [8] is on record as “Non-toxic”; in series [9], “Non-toxic”; in series [10] it was 40%; in series [11], 40%; in [12], “Non-toxic”; in series [17], “Non-toxic”. Besides, the Activity result in series [18] is reported as “Non-toxic”. In addition, the inhibition entry in the series on Homo sapiens [2], with Homo sapiens [13], in the series on Homo sapiens [14], in the series with Homo sapiens [15] and in the series on Homo sapiens [16] was “inactive” in each case.

Turning to `Cc1cn([C@H]2C=C[C@@H](CO)O2)c(=O)[nH]c1=O` [STAVUDINE], the Activity result is recorded as “Toxic” in series [19]; “Toxic” in [20]; 50% in series [21]; “Non-toxic” in series [22]; “Non-toxic” in [23]; “Toxic” in series [24]. The Activity result in series [25] is on record as “Toxic”; in [26] it was “Toxic”; in [27], “Toxic”; in [28] it was “Non-toxic”; in series [29], “Non-toxic”; in [30] it was “Non-toxic”. Further, the Activity result in series [31], in [32], in series [33], in [39] and in series [40] was “Non-toxic” throughout. Further, the inhibition result with Homo sapiens [34], in the series on Homo sapiens [35], in the series with Homo sapiens [36], in the series on Homo sapiens [37] and in the series on Homo sapiens [38] was “inactive” each time.
